Results reported in ChEMBL document CHEMBL4513216, “Probing the Open Global Health Chemical Diversity Library for Multistage-Active Starting Points for Next-Generation Antimalarials” (ACS Infect Dis, 2020).

Assay: Toxicity liver stage against HepG2, at 10uM
Format: cell-based
Parameters: test concentration 10 uM, cell line HepG2-A16-CD81EGFP
Conditions: human, HepG2-A16-CD81EGFP cells; read-out: INHIBITION
Method in brief: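 Uninfected HepG2-A16-CD81EGFP cells, 3 × 10^3 per well, 1536-well, plated on prespotted compound at 10 μM final, parasite-free screening media added to match infected plates; puromycin 10 μM positive, DMSO 0.5% negative; run in parallel with 48 h PbLuc assay at 37 °C, 5% CO2; viability by CellTiter-Glo luminescence, normalized to controls.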

Compound	cytotoxicity at 10 µM
O=C(N1CCOCC1)n1cnc2ccccc21	-3.11%
Cc1ccc(Cl)cc1N1CCN(CC(=O)NC(C)c2ccco2)CC1 (stereo not given)	5.89%
COc1ccc(CN2C[C@@H]3OCC(=O)N(Cc4nccn4C)[C@@H]3C2)cc1	4.24%
CC(C)NC(=O)COc1cccc(-c2nc(C(C)C)no2)c1	-5.77%
CCC(=O)NC(c1cccnc1)c1cc(C)ccc1C (stereo not given)	-2.8%
CC(C)[C@H](NC(=O)Cn1nc2c(cc1=O)CCCC2)C(=O)O	1.85%
COC(=O)CC1CCN(C(=O)c2ccc(-n3nnnc3C)cc2)CC1	-6.72%
O=C(NCCN1CCCCC1)c1nc(-c2ccc3cc[nH]c3c2)no1	-8.54%
Cn1cc(I)c(C(=O)NCCCn2cc(Br)cn2)n1	6.54%
CCC(=O)Nc1c(C)nn(COc2cccc(F)c2)c1C	7.77%
CCn1cc(CN(C)S(=O)(=O)c2ccc(C(C)C)cc2)cn1	20.1%
c1cc(-c2nn3c(CN4CCOCC4)nnc3s2)ccn1	11%
COc1c(CC2CC(CO)=NO2)c(Br)c2c(c1OC)OCO2 (stereo not given)	-1.43%
CCn1nccc1CNC(=O)NC1CCCCC1	-27.5%
CN1CCC(Cc2cnc(CNC(=O)Cc3cccc(F)c3)cn2)CC1	-2.67%
O=C(C1CC1)N1C[C@H]2CCCN(S(=O)(=O)c3cccc(F)c3)[C@H]2C1	5.11%
CC(C)N1CCC(Cn2cc(C(N)=O)cn2)CC1	6.39%
CS(=O)(=O)N1CCCC(Cc2cnc(Br)cn2)C1 (stereo not given)	17.3%
CC(=O)N1CCn2c(nnc2C2CCCCN2Cc2ccccc2Cl)C1 (stereo not given)	10.6%
O=C1CO[C@H]2CN(Cc3cccc4[nH]ccc34)C[C@@H]2N1C1CCOCC1	-17.3%
Nc1nccnc1C1CN(C(=O)c2cnc(C3CC3)nc2)CCO1 (stereo not given)	-27%
CC(=O)N1CCCC(c2ncncc2-c2ccncc2)C1 (stereo not given)	-15.3%

Compound	cytotoxicity at 10 µM
CN1CCCCC1c1ncc2c(n1)CCN(CCCc1ccccc1)C2 (stereo not given)	-30.5%
c1cc(CN2CCCC(c3nnc(-c4cnccn4)o3)C2)ccn1 (stereo not given)	-9.14%
Cc1nc(CCC(=O)NC2CCC2)cc(C2CCCNC2)n1 (stereo not given)	1.09%
O[C@@H]1CN(Cc2cccnc2)C[C@H]1Oc1ccccc1	-23.2%
O=C1Nc2ccccc2CC12CCCN2Cc1ccc(C(F)(F)F)cc1 (stereo not given)	30.2%
CN(C)Cc1ccnc(NS(=O)(=O)Cc2cccc(F)c2)c1	1.76%
Cc1noc(C)c1CN(C)C(=O)C1CCN(S(N)(=O)=O)CC1	7.47%
CC(C)(C)n1ncc(C(=O)NCCCC(N)=O)c1C(F)(F)F	8.85%
CSc1c[nH]nc1NS(=O)(=O)c1cc(F)ccc1C	6.98%
CC1CCN(c2ccc(C(=O)N3CCCC3c3ccc[nH]3)cn2)CC1 (stereo not given)	2.84%
Cc1occc1C(=O)NCC(=O)N(C)CCCOc1ccc(F)cc1	-41.9%
COC(=O)c1ccc(N(C(=O)c2cscn2)C(C)C)c(C)c1	1.7%
Cc1cc2n(n1)CC(CNCc1cc(C)on1)CN2 (stereo not given)	-7.93%
Cc1cc(C)n(CC2CCN(CC(O)COc3ccccc3)CC2)n1 (stereo not given)	-5.58%
CC1COCCN1C(=O)Cc1cc(Cl)c2c(c1)OCCO2 (stereo not given)	-4.29%
Cc1c(COc2ccccc2)cccc1NC(=O)N1CC[C@H](O)C1	13.7%
Fc1ccc(CNCCn2cccn2)cc1F	-8.01%
COc1cc(C(C)NCc2cscn2)ccc1SC(F)F (stereo not given)	0.762%
Cc1cc(NC(=O)c2nc(N3CCCC3)ncc2Cl)ccc1Br	-7.2%
O=C(c1cc2c([nH]c1=O)CCC2)N1CCCC1c1ccccn1 (stereo not given)	-3.18%
CC(C)OCCSc1nnnn1C1CCOCC1	-0.494%
CC(c1ccc(C(F)(F)F)cc1)N1CCN(CCS(C)(=O)=O)CC1 (stereo not given)	3.25%

Compound	cytotoxicity at 10 µM
CCSc1cc(C(=O)NCCNC(=O)Cc2ccccc2)ccn1	-6.41%
Cc1cc(NC2CCc3ncnn3C2)n2nc(C(F)(F)F)nc2n1 (stereo not given)	2.93%
COc1cc(CNCCNC(=O)c2ccc(O)cc2)ccc1SC	9.72%
CCn1cc(S(=O)(=O)NC(CO)Cc2ccccc2)cn1 (stereo not given)	6.07%
CCc1nc(CNC2CCCCNC2=O)cs1 (stereo not given)	8.74%
N#Cc1ccc(N2CCN(c3cnccn3)CC2)c(C(F)(F)F)c1	46.6%
NS(=O)(=O)c1cnn(CCC(=O)N(C2CCCCC2)C2CC2)c1	-0.157%
CCC1C(=O)NCCN1c1ccnc(C(C)(C)C)n1 (stereo not given)	-8.37%
CCC1C(=O)NCCN1c1cc(C)ncn1 (stereo not given)	3.41%
CCS(=O)(=O)NC(CCSC)C(=O)Nc1cccc(C)c1C (stereo not given)	-2.51%
O=C(Cc1ccccc1F)NCC1CCN(CCc2ccccc2)C1 (stereo not given)	-43.5%
Cc1cccc(C)c1CCNC(=O)N1CCCC2(C1)OCCO2	-3.47%
O=C(CN1CCCCC1Cn1cccn1)NC1CCN(C2CC2)CC1 (stereo not given)	-4.43%
Cn1cccc1CNC(=O)N(CCO)C1CCCc2ccccc21 (stereo not given)	-7.45%
CC(=O)NC(C)c1ccc(OCC2CC2)c(F)c1 (stereo not given)	-7.81%
Cc1csc(CNC(=O)Nc2cc(C(F)(F)F)c[nH]c2=O)n1	-13.7%
COC(=O)CS(=O)(=O)CCC(=O)N1CCCC1c1ccsc1 (stereo not given)	-16.5%
Cc1csc([C@@H]2C[C@@H]3CCN(Cc4cc(C)on4)C[C@H]3O2)n1	-106%
CC(C)(C)NC(=O)CN1CCCC(c2ccc(C(=O)O)cc2)C1 (stereo not given)	-6.17%
CSc1ccc(CN(CCO)C(=O)CCc2ccc(O)cc2)cc1	-0.711%
Cc1ccsc1CN(C)c1cc(N2CCOCC2)ncn1	-0.33%
COc1ccc(CCn2ccnc2-c2cc3n(n2)CCCNC3)cc1	8.07%

Compound	cytotoxicity at 10 µM
O=C1CC(C(=O)O)C2(CCN(C(=O)Nc3ccccc3Cl)CC2)N1 (stereo not given)	2.14%
Cc1cc(C[C@@H]2COC[C@@H]2NC(=O)CNC(=O)N(C)C)on1	2.57%
Cc1ccc(OC2(C(=O)NC(C)Cc3ccncc3)CCNCC2)cc1 (stereo not given)	-9.89%
COCc1ncc(CN2CCC(Oc3ccccc3C)CC2)cn1	1.09%
COCc1cn(CC2CCN(Cc3cc(C)[nH]n3)CC2)nn1	-2.44%
CN(C)CCN1CC(C(=O)NCc2cccc(-n3cccn3)c2)CC1=O (stereo not given)	-0.0342%
CC[C@H]1COCCN1C(=O)c1cnc(-c2ccccc2)nc1C	2.84%
O=C1CCCc2occ(C(=O)N3CCCC(O)(CO)C3)c21 (stereo not given)	-10.1%
Cc1ncc(C(=O)N2CCC(N3C[C@@H](C)O[C@@H](C)C3)CC2)c(=O)[nH]1	3.42%
Cn1nc(CO)c2c1CCN(c1ncnc3c1CCNCC3)C2	0.549%
CC(C)SCC(=O)N1Cc2cnc(-c3ccccc3)nc2C1	1.2%
CN(CCc1ccccn1)C(=O)CCC1CCCN(c2ccncc2)C1 (stereo not given)	-3.48%
CO[C@H]1CN(C(C)C)C[C@@H]1NC(=O)c1cc(-c2ccccc2F)n[nH]1	-6.01%
Cc1nc(C(C)C)ncc1C(=O)N1CCCC(N2CCCC2)C1 (stereo not given)	-20.1%
CC1CCN(CCCNS(=O)(=O)Cc2ccccc2F)CC1	-8.79%
CN(C)C(=O)N1CCN(C(=O)CCc2ccccc2)[C@H]2CS(=O)(=O)C[C@H]21	-17.1%
CC(C)c1cc(N2CCN(c3ccc(O)cc3)CC2)n2nccc2n1	-5.76%
CCn1nc(CC(C)C)cc1C(=O)N1CC[C@@H](O)C1	16.5%
CC(C)C(=O)N1CCN(C(=O)c2cscn2)[C@H]2CS(=O)(=O)C[C@H]21	-7.15%
Cc1c[nH]c(CN(C)C(=O)c2cccc(CCC(C)(C)O)c2)n1	-6.85%
Cc1cc2cc(C(=O)N3CC[C@H](O)[C@]4(CCCO4)C3)ccc2o1	1.01%
Cc1cccnc1C(=O)N1CCCCC1c1[nH]ncc1S(C)(=O)=O (stereo not given)	5.92%

Compound	cytotoxicity at 10 µM
c1ccc(COc2ccccc2CNC2CCc3ncnn3C2)cc1 (stereo not given)	-10.2%
CCN(CC1CCOC1)C(=O)c1ccccc1N1CCOCC1 (stereo not given)	-13.6%
CN(CCn1cccn1)S(=O)(=O)N1CCCC1c1ccco1 (stereo not given)	-9.56%
Cc1cc(CC(=O)N(CC2CN(C)CCO2)c2nccs2)no1 (stereo not given)	-7.49%
Cc1cc(CN(C)C(=O)NCc2cccc(N3CCCC3=O)c2)no1	-12.4%
COCCOc1ccc(NC(=O)C2CCCN(C(N)=O)C2)cn1 (stereo not given)	-8.9%
Cc1cccc(-c2nc(CN(Cc3cccs3)CC3CCCO3)no2)c1 (stereo not given)	-3.01%
Cc1ccc(N2CCCC(NCc3cscn3)C2)nn1 (stereo not given)	-7.2%
CCN(Cc1nc2c(cnn2C)c(=O)[nH]1)c1cccc(Cl)c1	1.18%
Cc1nc(CN(C)C2CCN(Cc3ccc4c(c3)OCCO4)C2)no1 (stereo not given)	-4.79%
Fc1ccc(-c2cnc(C3CCCN3)cn2)cc1 (stereo not given)	-2.79%
Cc1cc(C[C@@H]2CCC[C@H]2NCc2cc(C)c(O)c(C)c2)on1	3.37%
CN(Cc1cncnc1)[C@@H]1CN(C(=O)c2ccco2)[C@@H]2CCCO[C@H]12	-113%
COCC(=O)N1CCC2(CC1)CC(COC)N(Cc1ccccn1)C2 (stereo not given)	-101%
CN(C)[C@@H]1CCN(c2ncccn2)[C@H]1Cc1ccncc1	-17.9%
O=C1COC2(CCN(Cc3cccs3)CC2)CN1c1ccccc1	-4.63%
CN1CCO[C@@H]2CN(C(=O)Cc3cccs3)CC[C@@H]2C1	-103%
CCc1ncnc2c1CCN(Cc1ccc(OC)cc1)CC2	-0.00161%
CN(C)CCn1c([C@@H]2CCCO2)cc2cccnc21	-25.4%
Cc1noc(C)c1CN1CC[C@@H]2O[C@@H](COCC(C)C)CC[C@@H]21	-0.125%
Cc1nc[nH]c1CN1C[C@H]2CC[C@@H](C1)N(C(=O)CCNS(C)(=O)=O)C2	-10.4%
CCc1nnc(SCC(=O)N2C[C@H]3CC[C@@H](C2)N(CC=C(C)C)C3)[nH]1	-6.18%
